ChEMBL document CHEMBL5712901, “DOT1L inhibition blocks multiple myeloma cell proliferation by suppressing IRF4-MYC signaling” (2019)
Calls of active or inactive are those of the source. The calls are words filed in the database; no cut-off is given here.

Tests used:
RPMI-8226 [1] = assay: Upregulation of CCDC96 gene in human RPMI-8226 cells at 1 uM for 6 days by; type: functional, cell-based; details: time 6.0 day
RPMI-8226 [2] = assay: Effect on human RPMI-8226 cells assessed as change in Myc mRNA level at 1 uM for 6 days by qRT-PCR analysis; details: time 6.0 day
RPMI-8226 [3] = assay: Upregulation of SLC9A9 gene in human RPMI-8226 cells at 1 uM for 6 days by; type: functional, cell-based; details: time 6.0 day
MM1.S [4] = assay: Upregulation of CAPN2 gene in human MM1.S cells at 1 uM for 6 days by; type: functional, cell-based; details: time 6.0 day
RPMI-8226 [5] = assay: Upregulation of EMID1 gene in human RPMI-8226 cells at 1 uM for 6 days by; type: functional, cell-based; details: time 6.0 day
Summary of the method: (§1)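 Human myeloma lines RPMI-8226 and MM.1S exposed to 1 μM DOT1L inhibitor, or DMSO, for 6 days. Whole-genome expression profiled on gene expression microarray.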

MM1.S [6] = assay: Upregulation of CCL2 gene in human MM1.S cells at 1 uM for 6 days by; type: functional, cell-based; details: time 6.0 day
RPMI-8226 [7] = assay: Upregulation of NEURL1B gene in human RPMI-8226 cells at 1 uM for 6 days by; type: functional, cell-based; details: time 6.0 day
KMS-12-PE = assay: Antiproliferative activity against human KMS-12-PE cells treated upto 14 days with replacement of fresh medium containing drug every 3 to 4 days by cell counting kit-8 method; type: functional, cell-based; details: time <= 14.0 day
Summary of the method: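 Screen of histone methylation modifier inhibitors in 6-well plates at 3 × 10^4 to 1 × 10^5 cells/well. Drug at 1 μM or DMSO for up to 14 days, with medium and drug refreshed every 3-4 days. CCK-8 read on days 3-4 and 11-14. Values normalized to DMSO; mean of 5 replications ± SEM; unpaired two-sided t-test.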

RPMI-8226 [8] = assay: Upregulation of ZNF75D gene in human RPMI-8226 cells at 1 uM for 6 days by; type: functional, cell-based; details: time 6.0 day
MM1.S [9] = assay: Upregulation of CXCL12 gene in human MM1.S cells at 1 uM for 6 days by; type: functional, cell-based; details: time 6.0 day; summary of the method: as §1
MM1.S [10] = assay: Upregulation of HLA-DMB gene in human MM1.S cells at 1 uM for 6 days by; type: functional, cell-based; details: time 6.0 day; summary of the method: as §1
RPMI-8226 [11] = assay: Upregulation of IFITM3 gene in human RPMI-8226 cells at 1 uM for 6 days by; type: functional, cell-based; details: time 6.0 day
MM1.S [12] = assay: Upregulation of GTF2IRD2 gene in human MM1.S cells at 1 uM for 6 days by; type: functional, cell-based; details: time 6.0 day; summary of the method: as §1
MM1.S [13] = assay: Upregulation of PRDM8 gene in human MM1.S cells at 1 uM for 6 days by; type: functional, cell-based; details: time 6.0 day
RPMI-8226 [14] = assay: Upregulation of MYOF gene in human RPMI-8226 cells at 1 uM for 6 days by; type: functional, cell-based; details: time 6.0 day
MM1.S [15] = assay: Upregulation of CPED1 gene in human MM1.S cells at 1 uM for 6 days by; type: functional, cell-based; details: time 6.0 day; summary of the method: as §1
MM1.S [16] = assay: Upregulation of CTSH gene in human MM1.S cells at 1 uM for 6 days by; type: functional, cell-based; details: time 6.0 day; summary of the method: as §1
RPMI-8226 [17] = assay: Upregulation of HLA-DQB1 gene in human RPMI-8226 cells at 1 uM for 6 days by; type: functional, cell-based; details: time 6.0 day
MM1.S [18] = assay: Upregulation of APOL4 gene in human MM1.S cells at 1 uM for 6 days by; type: functional, cell-based; details: time 6.0 day
RPMI-8226 [19] = assay: Upregulation of SORL1 gene in human RPMI-8226 cells at 1 uM for 6 days by; type: functional, cell-based; details: time 6.0 day
MM1.S [20] = assay: Upregulation of HLA-DRB5 gene in human MM1.S cells at 1 uM for 6 days by; type: functional, cell-based; details: time 6.0 day
MM1.S [21] = assay: Upregulation of XKR3 gene in human MM1.S cells at 1 uM for 6 days by; type: functional, cell-based; details: time 6.0 day
MM1.S [22] = assay: Upregulation of S100A10 gene in human MM1.S cells at 1 uM for 6 days by; type: functional, cell-based; details: time 6.0 day
MM1.S [23] = assay: Upregulation of RGS1 gene in human MM1.S cells at 1 uM for 6 days by; type: functional, cell-based; details: time 6.0 day
MM1.S [24] = assay: Upregulation of DDIT4L gene in human MM1.S cells at 1 uM for 6 days by; type: functional, cell-based; details: time 6.0 day; summary of the method: as §1
RPMI-8226 [25] = assay: Upregulation of RGS1 gene in human RPMI-8226 cells at 1 uM for 6 days by; type: functional, cell-based; details: time 6.0 day
MM1.S [26] = assay: Upregulation of CXCL10 gene in human MM1.S cells at 1 uM for 6 days by; type: functional, cell-based; details: time 6.0 day; summary of the method: as §1
RPMI-8226 [27] = assay: Upregulation of GNAI1 gene in human RPMI-8226 cells at 1 uM for 6 days by; type: functional, cell-based; details: time 6.0 day; summary of the method: as §1
MM1.S [28] = assay: Upregulation of SOAT2 gene in human MM1.S cells at 1 uM for 6 days by; type: functional, cell-based; details: time 6.0 day
RPMI-8226 [29] = assay: Upregulation of GPD2 gene in human RPMI-8226 cells at 1 uM for 6 days by; type: functional, cell-based; details: time 6.0 day; summary of the method: as §1
RPMI-8226 [30] = assay: Upregulation of PTPN13 gene in human RPMI-8226 cells at 1 uM for 6 days by; type: functional, cell-based; details: time 6.0 day
MM1.S [31] = assay: Upregulation of CCR5 gene in human MM1.S cells at 1 uM for 6 days by; type: functional, cell-based; details: time 6.0 day
MM1.S [32] = assay: Upregulation of MYO1F gene in human MM1.S cells at 1 uM for 6 days by; type: functional, cell-based; details: time 6.0 day
RPMI-8226 [33] = assay: Upregulation of MYO1F gene in human RPMI-8226 cells at 1 uM for 6 days by; type: functional, cell-based; details: time 6.0 day
MM1.S [34] = assay: Upregulation of CHRNA6 gene in human MM1.S cells at 1 uM for 6 days by; type: functional, cell-based; details: time 6.0 day
RPMI-8226 [35] = assay: Upregulation of RAPGEF2 gene in human RPMI-8226 cells at 1 uM for 6 days by; type: functional, cell-based; details: time 6.0 day
RPMI-8226 [36] = assay: Upregulation of MILR1 gene in human RPMI-8226 cells at 1 uM for 6 days by; type: functional, cell-based; details: time 6.0 day
RPMI-8226 [37] = assay: Upregulation of FBXO2 gene in human RPMI-8226 cells at 1 uM for 6 days by; type: functional, cell-based; details: time 6.0 day; summary of the method: as §1
RPMI-8226 [38] = assay: Upregulation of IFN in human RPMI-8226 cells assessed as increase in ISG15 gene at 1 uM for 6 days by qRT-PCR analysis; type: functional, cell-based; details: time 6.0 day
MM1.S [39] = assay: Effect on human MM1.S cells assessed as change in PRDM1 mRNA level at 1 uM for 3 days by ChIP-qPCR analysis; type: functional, cell-based; details: time 3.0 day
Summary of the method: (§2)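 ChIP-qPCR for H3K79me2 at IRF4-MYC signaling genes after 1 μM inhibitor or DMSO for 3 days. Signal normalized to input DNA. An intergenic region 28 kb upstream of KLF2 served as negative control. Mean of 3 replications ± SEM.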

RPMI-8226 [40] = assay: Upregulation of IFN in human RPMI-8226 cells assessed as increase in IFIT1 gene at 1 uM for 6 days by qRT-PCR analysis; type: functional, cell-based; details: time 6.0 day
RPMI-8226 [41] = assay: Effect on human RPMI-8226 cells assessed as change in IRF4 mRNA level at 1 uM for 3 days by ChIP-qPCR analysis; type: functional, cell-based; details: time 3.0 day; summary of the method: as §2
MM1.S [42] = assay: Effect on human MM1.S cells assessed as change in KLF2 mRNA level at 1 uM for 3 days by ChIP-qPCR analysis; type: functional, cell-based; details: time 3.0 day; summary of the method: as §2
RPMI-8226 [43] = assay: Induction of apoptosis in human RPMI-8226 cells assessed as early apoptotic cells at 1 uM for 6 days by annexin-V based propidium iodide staining based flow cytometric analysis (reference value: 8.16%); type: functional; details: time 6 day
MM1.S [44] = assay: Induction of apoptosis in human MM1.S cells assessed as early apoptotic cells at 1 uM for 3 days by annexin-V based propidium iodide staining based flow cytometric analysis (reference value: 5.51%); type: functional; details: time 3 day

## CC(C)N(CCCNC(=O)Nc1ccc(C(C)(C)C)cc1)C[C@H]1O[C@@H](n2cc(Br)c3c(N)ncnc32)[C@H](O)[C@@H]1O
RPMI-8226 [1]
  Activity: Active
RPMI-8226 [2]
  Activity: Active
RPMI-8226 [3]
  Activity: Active
MM1.S [4]
  Activity: Active
RPMI-8226 [5]
  Activity: Active
MM1.S [6]
  Activity: Active
RPMI-8226 [7]
  Activity: Active
KMS-12-PE
  Activity: inactive
RPMI-8226 [8]
  Activity: Active
MM1.S [9]
  Activity: Active
MM1.S [10]
  Activity: Active
RPMI-8226 [11]
  Activity: Active
MM1.S [12]
  Activity: Active
MM1.S [13]
  Activity: Active
RPMI-8226 [14]
  Activity: Active
MM1.S [15]
  Activity: Active
MM1.S [16]
  Activity: Active
RPMI-8226 [17]
  Activity: Active
MM1.S [18]
  Activity: Active
RPMI-8226 [19]
  Activity: Active
MM1.S [20]
  Activity: Active
MM1.S [21]
  Activity: Active
MM1.S [22]
  Activity: Active
MM1.S [23]
  Activity: Active
MM1.S [24]
  Activity: Active
RPMI-8226 [25]
  Activity: Active
MM1.S [26]
  Activity: Active
RPMI-8226 [27]
  Activity: Active
MM1.S [28]
  Activity: Active
RPMI-8226 [29]
  Activity: Active
RPMI-8226 [30]
  Activity: Active
MM1.S [31]
  Activity: Active
MM1.S [32]
  Activity: Active
RPMI-8226 [33]
  Activity: Active
MM1.S [34]
  Activity: Active
RPMI-8226 [35]
  Activity: Active
RPMI-8226 [36]
  Activity: Active
RPMI-8226 [37]
  Activity: Active

## CC(C)N(C[C@H]1O[C@@H](n2cnc3c(N)ncnc32)[C@H](O)[C@@H]1O)[C@H]1C[C@@H](CCc2nc3cc(C(C)(C)C)ccc3[nH]2)C1 [PINOMETOSTAT]
RPMI-8226 [38]
  Activity: Active
MM1.S [39]
  Activity: Active
RPMI-8226 [40]
  Activity: Active
RPMI-8226 [41]
  Activity: Active
MM1.S [42]
  Activity: Active
RPMI-8226 [43]
  Activity: 15%
MM1.S [44]
  Activity: 3.11%
